From ChEMBL document CHEMBL1212777, “Novel VIM metallo-beta-lactamase variant from clinical isolates of Enterobacteriaceae from Algeria” (2010)
Values after ≈ are worked out from the molar mass of the structure shown.

How the values were obtained:
Format in all cases: functional
Escherichia coli [1] = experiment: Antimicrobial activity against Escherichia coli DH5alpha harbouring plasmid BK-VIM-19 expressing beta-lactamase VIM-19 by microdilution method in presence of 0.4 mM EDTA
Method in brief: (§1)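 MIC by dilution on Mueller-Hinton agar, inoculum 10^4 CFU per spot, interpreted by CA-SFM guidelines. Inhibitor combinations where tested: clavulanic acid 2 μg/ml, tazobactam 4 μg/ml, EDTA 0.4 mM. Transconjugants came from rifampin-resistant E. coli C600 selected on rifampin 300 μg/ml plus cefotaxime 0.5 μg/ml. Transformants came from electroporation into E. coli DH5α selected on cefotaxime 0.5 μg/ml.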

Providencia stuartii [2] = experiment: Antimicrobial activity against Providencia stuartii 6858 strain expressing beta-lactamase VIM-19 by microdilution method in presence of 0.4 mM EDTA
Method in brief: (§2)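 Clinical isolates from intensive care patients. MICs by dilution on Mueller-Hinton agar, inoculum 10^4 CFU per spot, read after growth and interpreted by CA-SFM guidelines. Where the line names an inhibitor, it was held at a fixed level: clavulanic acid 2 μg/ml, tazobactam 4 μg/ml, or EDTA 0.4 mM.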

Escherichia coli [3] = experiment: Antimicrobial activity against Escherichia coli harbouring plasmid BK-CMV expressing beta-lactamase VIM-19 by microdilution method; method in brief: as §1
Providencia stuartii [4] = experiment: Antimicrobial activity against Providencia stuartii 6858 strain expressing beta-lactamase VIM-19 by microdilution method; method in brief: as §2
Escherichia coli [5] = experiment: Antimicrobial activity against Escherichia coli DH5alpha 2878 transformant expressing beta-lactamase VIM-19 by microdilution method in presence of 0.4 mM EDTA; method in brief: as §1
Klebsiella pneumoniae [6] = experiment: Antimicrobial activity against Klebsiella pneumoniae 2878 strain expressing beta-lactamase VIM-19 by microdilution method; method in brief: as §2
Klebsiella pneumoniae [7] = experiment: Antimicrobial activity against Klebsiella pneumoniae 6828 strain expressing beta-lactamase VIM-19 by microdilution method; method in brief: as §2
Escherichia coli [8] = experiment: Antimicrobial activity against Escherichia coli 2603 strain expressing beta-lactamase VIM-19 by microdilution method in presence of 0.4 mM EDTA; method in brief: as §2
Escherichia coli [9] = experiment: Antimicrobial activity against Escherichia coli DH5alpha 2878 transformant expressing beta-lactamase VIM-19 by microdilution method; method in brief: as §1
Klebsiella pneumoniae [10] = experiment: Antimicrobial activity against Klebsiella pneumoniae 6828 strain expressing beta-lactamase VIM-19 by microdilution method in presence of 0.4 mM EDTA; method in brief: as §2
Escherichia coli [11] = experiment: Antimicrobial activity against Escherichia coli C600 2878 transconjugate expressing beta-lactamase VIM-19 by microdilution method; method in brief: as §1
Klebsiella pneumoniae [12] = experiment: Antimicrobial activity against Klebsiella pneumoniae 2878 strain expressing beta-lactamase VIM-19 […] in presence of 0.4 mM EDTA
Escherichia coli [13] = experiment: Antimicrobial activity against Escherichia coli 138 expressing beta-lactamase VIM-19 by microdilution method in presence of 0.4 mM EDTA; method in brief: as §1
Escherichia coli [14] = experiment: Antimicrobial activity against Escherichia coli harbouring plasmidBK-CMV expressing beta-lactamase VIM-19 […] in presence of 0.4 mM EDTA
Escherichia coli [15] = experiment: Antimicrobial activity against Escherichia coli C600 2878 transconjugate expressing beta-lactamase VIM-19 by microdilution method in presence of 0.4 mM EDTA
Method in brief: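 Rifampin-resistant E. coli C600 recipient mated with the clinical strain. Transconjugants were selected on agar with rifampin 300 μg/ml plus cefotaxime 0.5 μg/ml. MICs by dilution on Mueller-Hinton agar, inoculum 10^4 CFU per spot, CA-SFM interpretation. Inhibitor at a fixed level: clavulanic acid 2 μg/ml or EDTA 0.4 mM.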

Escherichia coli [16] = experiment: Antimicrobial activity against Escherichia coli DH5alpha harbouring plasmid BK-VIM-19 expressing beta-lactamase VIM-19 by microdilution method; method in brief: as §1
Escherichia coli [17] = experiment: Antimicrobial activity against Escherichia coli 138 expressing beta-lactamase VIM-19 by microdilution method; method in brief: as §2
Escherichia coli [18] = experiment: Antimicrobial activity against Escherichia coli 2603 strain expressing beta-lactamase VIM-19 by microdilution method; method in brief: as §2

Row | Compound | MIC (Escherichia coli [1]) [µg/mL] | MIC (Providencia stuartii [2]) [µg/mL] | MIC (Escherichia coli [3]) [µg/mL] | MIC (Providencia stuartii [4]) [µg/mL] | MIC (Escherichia coli [5]) [µg/mL] | MIC (Klebsiella pneumoniae [6]) [µg/mL] | MIC (Klebsiella pneumoniae [7]) [µg/mL] | MIC (Escherichia coli [8]) [µg/mL] | MIC (Escherichia coli [9]) [µg/mL] | MIC (Klebsiella pneumoniae [10]) [µg/mL] | MIC (Escherichia coli [11]) [µg/mL] | MIC (Klebsiella pneumoniae [12]) [µg/mL] | MIC (Escherichia coli [13]) [µg/mL] | MIC (Escherichia coli [14]) [µg/mL] | MIC (Escherichia coli [15]) [µg/mL] | MIC (Escherichia coli [16]) [µg/mL] | MIC (Escherichia coli [17]) [µg/mL] | MIC (Escherichia coli [18]) [µg/mL]
1 | CO/N=C(\C(=O)N[C@@H]1C(=O)N2C(C(=O)O)=C(COC(C)=O)CS[C@H]12)c1csc(N)n1 [CEFOTAXIME] | 0.06 | 2 | 0.06 (≈ 0.132 µM) | 128 (≈ 281 µM) | 1 | 256 (≈ 562 µM) | 128 (≈ 281 µM) | 4 | 256 (≈ 562 µM) | 4 | 64 (≈ 141 µM) | 4 | 32 | 0.06 | 1 | 128 (≈ 281 µM) | 512 (≈ 1120 µM) | 256 (≈ 562 µM)
2 | CO/N=C(\C(=O)N[C@@H]1C(=O)N2C(C(=O)[O-])=C(C[N+]3(C)CCCC3)CS[C@H]12)c1csc(N)n1 |  |  | < 0.12 | 2 (≈ 4.16 µM) |  | 64 (≈ 133 µM) | 4 (≈ 8.32 µM) |  | 4 (≈ 8.32 µM) |  |  |  |  |  |  |  | 64 (≈ 133 µM) | 4 (≈ 8.32 µM)
3 | CC(C)(O/N=C(\C(=O)N[C@@H]1C(=O)N2C(C(=O)[O-])=C(C[n+]3ccccc3)CS[C@H]12)c1csc(N)n1)C(=O)O [CEFTAZIDIME] | 0.12 | 4 | 0.12 (≈ 0.22 µM) | 64 (≈ 117 µM) | 8 | 128 (≈ 234 µM) | 64 (≈ 117 µM) | 16 | 128 (≈ 234 µM) | 8 | 32 (≈ 58.5 µM) | 8 | 128 | 0.12 |  | 32 (≈ 58.5 µM) | 512 (≈ 937 µM) | 128 (≈ 234 µM)
4 | CC(=O)OCC1=C(C(=O)O)N2C(=O)[C@@H](NC(=O)Cc3cccs3)[C@H]2SC1 [CEPHALOTHIN] |  |  | 4 (≈ 10.1 µM) | > 2050 |  | > 2050 | 2050 (≈ 5170 µM) |  | 2050 (≈ 5170 µM) |  | 1020 (≈ 2580 µM) |  |  |  |  | 1020 (≈ 2580 µM) | > 2050 | 2050 (≈ 5170 µM)
5 | C[C@@H](O)[C@H]1C(=O)N2C(C(=O)O)=C(SCCNC=N)C[C@H]12 [IMIPENEM ANHYDROUS] | < 0.12 | 0.5 |  | 16 (≈ 53.4 µM) | < 0.12 | 64 (≈ 214 µM) | 4 (≈ 13.4 µM) | 0.25 | 8 (≈ 26.7 µM) | < 0.12 | 4 (≈ 13.4 µM) | 0.5 | 0.5 | < 0.12 | < 0.12 | 16 (≈ 53.4 µM) | 32 (≈ 107 µM) | 16 (≈ 53.4 µM)
6 | CC1(C)S[C@@H]2[C@H](NC(=O)[C@H](C(=O)O)c3ccsc3)C(=O)N2[C@H]1C(=O)O [TICARCILLIN] |  |  | 2 (≈ 5.2 µM) | > 2050 |  | > 2050 | > 2050 |  | > 2050 |  | > 2050 |  |  |  |  | > 2050 | > 2050 | > 2050
